Measurements as given in ChEMBL document CHEMBL1128394, “Hydroxamic acids as potent inhibitors of endothelin-converting enzyme from human bronchiolar smooth muscle” (J Med Chem, 1995).
Where “and” joins values, the source holds several entries; their conditions need not be identical. Equal entries are not always repeated. Residues, ends and D or L forms follow the SMILES beside them. *: point of attachment. Cbz = O=C(OCc1ccccc1)*; NHOH = ON*

Key:
Neprilysin [1] = molecular target: T1, Neprilysin (Oryctolagus cuniculus, UniProt P08049); assay: Inhibitory activity against big ET-1 of Neutral endopeptidase
T1 sequence (P08049 whole entry): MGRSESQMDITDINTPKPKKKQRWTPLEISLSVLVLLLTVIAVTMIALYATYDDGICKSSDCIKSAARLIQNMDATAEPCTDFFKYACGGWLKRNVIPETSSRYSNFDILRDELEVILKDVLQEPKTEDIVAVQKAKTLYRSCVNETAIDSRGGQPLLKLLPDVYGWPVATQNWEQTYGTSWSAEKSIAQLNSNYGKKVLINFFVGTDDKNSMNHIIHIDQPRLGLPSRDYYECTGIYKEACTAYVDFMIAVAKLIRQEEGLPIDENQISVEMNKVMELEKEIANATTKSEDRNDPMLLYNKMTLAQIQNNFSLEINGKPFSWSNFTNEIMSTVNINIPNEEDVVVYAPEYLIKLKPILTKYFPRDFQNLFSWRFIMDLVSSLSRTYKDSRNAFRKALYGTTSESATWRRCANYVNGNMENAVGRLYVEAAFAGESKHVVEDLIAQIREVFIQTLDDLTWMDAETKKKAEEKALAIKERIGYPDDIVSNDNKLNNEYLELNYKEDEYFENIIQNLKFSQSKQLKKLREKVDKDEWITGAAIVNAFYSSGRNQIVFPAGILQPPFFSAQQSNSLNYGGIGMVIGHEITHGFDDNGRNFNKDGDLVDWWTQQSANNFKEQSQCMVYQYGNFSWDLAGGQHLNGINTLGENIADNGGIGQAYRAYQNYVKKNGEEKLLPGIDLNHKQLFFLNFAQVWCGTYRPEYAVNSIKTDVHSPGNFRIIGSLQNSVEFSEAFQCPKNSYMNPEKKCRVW
Method in brief: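 Soluble rabbit kidney neutral endopeptidase, run under the same conditions as the ECE assay: 30 min inhibitor preincubation at 37 °C, 3 μM human big ET-1, 4–5 h at 37 °C, pH 7.2 Na-MOPS buffer with NaCl and CaCl2. ET-1 formed was measured by reverse-phase HPLC with fluorescence detection. IC50 by least-squares curve fit.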

Thermolysin = molecular target: T2, Thermolysin (Bacillus thermoproteolyticus, UniProt P00800); assay: Inhibitory activity against thermolysin with 0.5 uM [Leu5]-enkephalin (NEN)
T2 sequence (P00800 whole entry): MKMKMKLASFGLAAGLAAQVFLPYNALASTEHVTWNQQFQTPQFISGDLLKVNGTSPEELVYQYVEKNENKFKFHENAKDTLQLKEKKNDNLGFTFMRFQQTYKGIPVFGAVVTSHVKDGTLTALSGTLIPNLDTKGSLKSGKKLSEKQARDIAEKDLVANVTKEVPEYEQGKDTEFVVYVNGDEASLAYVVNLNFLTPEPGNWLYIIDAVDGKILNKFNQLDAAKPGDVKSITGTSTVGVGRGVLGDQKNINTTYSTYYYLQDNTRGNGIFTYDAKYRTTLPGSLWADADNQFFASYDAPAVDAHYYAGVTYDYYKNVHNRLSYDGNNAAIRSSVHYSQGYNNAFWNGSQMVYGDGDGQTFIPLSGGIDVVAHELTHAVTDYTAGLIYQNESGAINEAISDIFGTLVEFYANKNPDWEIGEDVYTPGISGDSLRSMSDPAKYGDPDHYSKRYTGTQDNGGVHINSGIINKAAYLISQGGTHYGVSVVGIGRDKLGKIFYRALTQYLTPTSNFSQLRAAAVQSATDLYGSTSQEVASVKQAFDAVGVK
Method in brief: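 Thermolysin preincubated 15 min with inhibitor. Substrate 0.5 μM [3,5-3H-Tyr1][Leu]enkephalin. Reaction ran 10 min at 20 °C in 50 mM Tris-Cl pH 7.5.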

Neprilysin [2] = molecular target: T1, Neprilysin; assay: Inhibitory activity against Leu-enkeph of Neutral endopeptidase
Method in brief: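 Soluble rabbit kidney neutral endopeptidase preincubated 15 min with inhibitor. Tritiated [Leu]enkephalin as substrate. Reaction ran 10 min at 20 °C in 50 mM Tris-Cl pH 7.5.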

[3] = molecular target: T3, Endothelin-converting enzyme 1 (Homo sapiens, UniProt P42892); assay: Inhibitory activity against human bronchiolar smooth muscle Endothelin-converting enzyme 1; format: tissue-based, Muscle tissue
T3 sequence (P42892 whole entry): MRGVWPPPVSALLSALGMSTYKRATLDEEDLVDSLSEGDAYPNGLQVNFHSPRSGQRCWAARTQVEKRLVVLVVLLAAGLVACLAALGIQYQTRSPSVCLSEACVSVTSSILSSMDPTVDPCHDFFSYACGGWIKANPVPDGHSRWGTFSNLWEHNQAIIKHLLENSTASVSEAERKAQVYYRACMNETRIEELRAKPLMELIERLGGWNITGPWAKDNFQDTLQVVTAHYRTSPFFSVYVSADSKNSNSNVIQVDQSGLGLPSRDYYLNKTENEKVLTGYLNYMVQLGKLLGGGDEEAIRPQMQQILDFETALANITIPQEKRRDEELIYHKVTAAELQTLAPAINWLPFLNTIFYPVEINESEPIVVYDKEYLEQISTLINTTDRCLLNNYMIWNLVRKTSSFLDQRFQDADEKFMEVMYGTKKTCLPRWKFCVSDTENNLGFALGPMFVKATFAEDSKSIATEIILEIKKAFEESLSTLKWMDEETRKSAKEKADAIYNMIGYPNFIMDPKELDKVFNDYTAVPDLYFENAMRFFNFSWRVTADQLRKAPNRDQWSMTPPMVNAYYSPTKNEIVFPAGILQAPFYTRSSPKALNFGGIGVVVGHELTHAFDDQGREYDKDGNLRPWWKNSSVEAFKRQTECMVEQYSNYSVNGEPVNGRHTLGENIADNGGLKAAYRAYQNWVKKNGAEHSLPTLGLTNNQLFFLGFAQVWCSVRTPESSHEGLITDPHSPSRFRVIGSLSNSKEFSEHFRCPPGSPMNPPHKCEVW
Method in brief: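 Enzyme purified from cultured human bronchiolar smooth muscle cell membranes (octyl glucoside solubilization, ion exchange, gel filtration). Preincubated 30 min at 37 °C with inhibitor (in DMSO), then 3 μM human big ET-1 (final) added. Run 4–5 h at 37 °C in 50 mM Na-MOPS pH 7.2, 150 mM NaCl, 30 μM CaCl2, amastatin, PMSF. Stopped with EDTA. ET-1 quantified by reverse-phase HPLC with fluorescence.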

IC50 (Neprilysin [1]) | IC50 (Thermolysin) [nM] | IC50 (Neprilysin [2]) | IC50 [3] | SMILES
40 nM | 175 | 2 nM | 11 nM | CC(C)C[C@H](C(=O)NO)C(=O)N[C@@H](C)C(=O)NCC(N)=O
0.07 nM | 5 | 0.03 nM | 0.25 nM | CC(C)CC(C(=O)NO)C(=O)NC(Cc1c[nH]c2ccccc12)C(=O)O (stereo not given)
– | – | – | > 10000 nM | CC(C)C(CC(=O)NOCc1ccccc1)C(=O)NC(CC(N)=O)C(N)=O (stereo not given)
20 nM | – | 1 nM | 3 nM | CC(C)C(C(=O)NO)C(=O)NC(CC(N)=O)C(=O)O (stereo not given)
3 nM | 9 | 2 nM | 1.2 nM | CC(C)C(C(=O)NO)C(=O)NC(Cc1c[nH]c2ccccc12)C(N)=O (stereo not given)
1000 nM | – | 950 nM | 500 nM | CC(C)C(CNO)C(=O)NC(Cc1c[nH]c2ccccc12)C(=O)O (stereo not given)
1 nM | 1900 | 2 nM | 0.01 nM | CC(C)C(C(=O)NO)C(=O)NCCC(=O)O (stereo not given)
– | – | – | 6500 nM | CC(C)C(CC(N)=O)C(=O)NCCC(=O)O (stereo not given)
– | – | – | 3000 nM | O=C(O)CCNC(=O)CC(=O)NO
0.03 nM | 5 | 0.4 nM | 0.2 nM | CC(C)C(C(=O)NO)C(=O)NC(Cc1c[nH]c2ccccc12)C(=O)O (stereo not given)
8 nM | – | 3 nM | 6.8 nM | CC(C)C(C(=O)NO)C(=O)NCC(=O)O (stereo not given)
750 nM | – | 170 nM | 150 nM | CC(C)C(CC(=O)NO)C(=O)NC(CC(N)=O)C(=O)O (stereo not given)
– | – | – | 10000 nM | CC(C)CC(C(=O)NOCc1ccccc1)C(=O)NC(Cc1c[nH]c2ccccc12)C(N)=O (stereo not given)
30 nM and 40 nM | 2000 | 5 nM and 18 nM | 17 nM and 40 nM | CC(C)C(CC(=O)NO)C(=O)NC(Cc1c[nH]c2ccccc12)C(=O)O (stereo not given)
– | – | – | 3000 nM | CC(C)C(CC(=O)NO)C(=O)NC(CC(N)=O)C(N)=O (stereo not given)
270 nM | – | 30 nM | 190 nM | CC(C)C(CC(=O)NO)C(=O)NCCC(=O)O (stereo not given)
2300 nM | – | – | 33000 nM | CC(C)C[C@H](NC(=O)[C@@H]1CCCN1C(=O)OCc1ccccc1)C(=O)NCC(=O)NO (Cbz-Pro-Leu-Gly-{NHOH})
8200 nM | – | – | 4000 nM | CCCCC[C@H](CC(=O)NO)C(=O)N[C@H](C(=O)N1CCC[C@H]1CO)C(C)C [ACTINONIN]
8 nM | 3 | 1 nM | 8 nM | C[C@H](NC(=O)[C@@H](CC(=O)NO)Cc1ccccc1)C(=O)O [KELATORPHAN]

SMILES | IC50 (Neprilysin [1]) | IC50 (Thermolysin) [nM] | IC50 (Neprilysin [2]) | IC50 [3]
CC(C)CC(C(=O)NO)C(=O)NC(Cc1c[nH]c2ccccc12)C(N)=O (stereo not given) | 7 nM | 2 | 2 nM | 4.8 nM
CC(C)C[C@H](NP(=O)(O)O[C@@H]1O[C@@H](C)[C@H](O)[C@@H](O)[C@H]1O)C(=O)N[C@@H](Cc1c[nH]c2ccccc12)C(=O)O [PHOSPHORAMIDON] | 2 nM | 33 | 6 nM | –
O=C(O)CNC(=O)C(CS)Cc1ccccc1 (stereo not given) [THIORPHAN] | – | – | – | 8 nM
